Test results published in paper PMC7031742 (Journal of Ginseng Research, 2018).
“And” between values parts separate entries of the source, which are not always exact repeats. Equal entries are not always repeated. Where two headings read alike, the source gives them in different places.

Legend:
Caco-2 cells = assay: Permeability of ginsenoside in Caco-2 cells; format: in vitro ADME; settings: for ER (efflux ratio): Caco-2, B to A / A to B; for Papp A to B: apical to basal; for Papp A to B / Papp B to A: 10 μM, 1 h; for Papp B to A: basal to apical
In short: (§1)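 Caco-2 cells (passage 41–43) grown in DMEM with 20% FBS, 1% nonessential amino acids, 4 mM L-glutamine and penicillin-streptomycin, then cultured 21 days on Transwell inserts. Test compound at 10 μM in HBSS was dosed for apical-to-basal and basal-to-apical transport over 1 h. Samples were quenched in methanol with berberine IS and analysed by LC-MS/MS. Papp = transport rate / (donor concentration × insert area).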

[1] = Pharmacokinetics of ginsenosides in human plasma after single or repeated; format: in vivo; settings: for Detection in human plasma samples: after oral ingestion of red ginseng extract, LC-MS/MS; for Accumulation factor: AUC of repeated administration divided by AUC of single administration; for AUC / Cmax / MRT / Tmax / half-life: male, human, plasma, po, 3 pouches of red ginseng extract; for half-life: t1/2, single dose of red ginseng extract, human plasma
[2] = cited from earlier work
[3] = Permeability of ginsenoside in Caco-2 cells; format: in vitro ADME; settings: human; for Papp A→B at 1 h, 10 μM / Papp B→A at 1 h, 10 μM: Caco-2; for efflux ratio at 1 h, 10 μM: Caco-2, ER (efflux ratio), Caco-2, B to A / A to B
In short: as §1

[4] = cited from earlier work; remark: listed apart in the source

SMILES	ER (efflux ratio) (Caco-2 cells)	Papp A to B (Caco-2 cells)	Papp B to A (Caco-2 cells)	Detection in human plasma samples [1]	Bioavailability ([2]; ref Odani et al. [10]) [%]	Bioavailability ([2]; ref Xu et al. [11]) [%]	Papp A→B at 1 h, 10 μM [3] [×10⁻⁶ cm/s]	Papp B→A at 1 h, 10 μM [3] [×10⁻⁶ cm/s]	efflux ratio at 1 h, 10 μM [3]	Accumulation factor [1]	AUC [1] [ng·h/mL]	Cmax [1] [ng/mL]	MRT [1] [h]	Tmax [1] [h]	half-life [1] [h]	Stability over the enzymatic and alkaline hydrolysis [4]
CC(C)=CCC[C@](C)(O)[C@H]1CC[C@]2(C)[C@@H]1[C@H](O)C[C@@H]1[C@@]3(C)CC[C@H](O[C@@H]4O[C@H](CO)[C@@H](O)[C@H](O)[C@H]4O[C@@H]4O[C@H](CO)[C@@H](O)[C@H](O)[C@H]4O)C(C)(C)[C@@H]3CC[C@]12C [Rg3]	2.97	0.05 ± 0.01 ☓10^−6 cm/s	0.14 ± 0.06 ☓10^−6 cm/s	absence												
CC(C)=CCC[C@](C)(O[C@@H]1O[C@H](CO)[C@@H](O)[C@H](O)[C@H]1O)[C@H]1CC[C@]2(C)[C@@H]1[C@H](O)C[C@@H]1[C@@]3(C)CC[C@H](O)C(C)(C)[C@@H]3[C@@H](O[C@@H]3O[C@H](CO)[C@@H](O)[C@H](O)[C@H]3O)C[C@]12C [Rg1]				could not be found	2	18.4										
CC(C)=CCC[C@](C)(O[C@@H]1O[C@H](CO[C@@H]2O[C@H](CO)[C@@H](O)[C@H](O)[C@H]2O)[C@@H](O)[C@H](O)[C@H]1O)[C@H]1CC[C@]2(C)[C@@H]1[C@H](O)C[C@@H]1[C@@]3(C)CC[C@H](O[C@@H]4O[C@H](CO)[C@@H](O)[C@H](O)[C@H]4O[C@@H]4O[C@H](CO)[C@@H](O)[C@H](O)[C@H]4O)C(C)(C)[C@@H]3CC[C@]12C [Rb1]				detected	0.1	4.3	0.27 ± 0.03	0.3 ± 0.08	< 2	4.5–6.7 and 4.55	82.7 ± 26.3	2.19 ± 0.73	26.8 ± 1.59	3.53 ± 1.25	35 ± 8.46	stable
CC(C)=CCC[C@](C)(O[C@@H]1O[C@H](CO[C@@H]2OC[C@H](O)[C@H](O)[C@H]2O)[C@@H](O)[C@H](O)[C@H]1O)[C@H]1CC[C@]2(C)[C@@H]1[C@H](O)C[C@@H]1[C@@]3(C)CC[C@H](O[C@@H]4O[C@H](CO)[C@@H](O)[C@H](O)[C@H]4O[C@@H]4O[C@H](CO)[C@@H](O)[C@H](O)[C@H]4O)C(C)(C)[C@@H]3CC[C@]12C [Rb2]				detected			0.28 ± 0.02	0.24 ± 0.05		4.5–6.7 and 6.73	47.1 ± 16.4	1.26 ± 0.39	26.8 ± 1.74	3.87 ± 2.47	38.2 ± 20.3	stable
CC(C)=CCC[C@](C)(O[C@@H]1O[C@H](CO)[C@@H](O)[C@H](O)[C@H]1O)[C@H]1CC[C@]2(C)[C@@H]1[C@H](O)C[C@@H]1[C@@]3(C)CC[C@H](O[C@@H]4O[C@H](CO)[C@@H](O)[C@H](O)[C@H]4O[C@@H]4O[C@H](CO)[C@@H](O)[C@H](O)[C@H]4O)C(C)(C)[C@@H]3CC[C@]12C [Rd]				detected			0.22 ± 0.02	0.31 ± 0.04	< 2	4.5–6.7 and 4.49	22.6 ± 18.3	0.7 ± 0.46	24.7 ± 2.23	4.87 ± 1.92	24 ± 15.3	stable
CC(C)=CCC[C@](C)(O[C@@H]1O[C@H](CO[C@@H]2O[C@@H](CO)[C@H](O)[C@H]2O)[C@@H](O)[C@H](O)[C@H]1O)[C@H]1CC[C@]2(C)[C@@H]1[C@H](O)C[C@@H]1[C@@]3(C)CC[C@H](O[C@@H]4O[C@H](CO)[C@@H](O)[C@H](O)[C@H]4O[C@@H]4O[C@H](CO)[C@@H](O)[C@H](O)[C@H]4O)C(C)(C)[C@@H]3CC[C@]12C [Rc]				detected			0.28 ± 0.09	0.33 ± 0.06	< 2	4.5–6.7 and 5.44	59.4 ± 22.9	1.5 ± 0.63	27.4 ± 2.34	3.68 ± 1.7	35.6 ± 14.8	stable
CC(C)=CCC[C@](C)(O)[C@H]1CC[C@]2(C)[C@@H]1[C@H](O)C[C@@H]1[C@@]3(C)CC[C@H](O)C(C)(C)[C@@H]3[C@@H](O[C@@H]3O[C@H](CO)[C@@H](O)[C@H](O)[C@H]3O)C[C@]12C [Rh1]	6.27	0.22 ± 0.04 ☓10^−6 cm/s	1.35 ± 0.14 ☓10^−6 cm/s	could not be found												
